According to paper PMC11770135 (Journal of Pesticide Science, 2024):

Assays:
Qi site of complex III = target: T1, Qi site of complex III (Lucilia sericata, UniProt A7DT80); experiment: MS-based competition binding, Qi site; set-up: species or system green bottle fly (Lucilia sericata); settings: reporter ligand FloMet 15 nM; two independent experiments
T1 sequence (A7DT80 1-378): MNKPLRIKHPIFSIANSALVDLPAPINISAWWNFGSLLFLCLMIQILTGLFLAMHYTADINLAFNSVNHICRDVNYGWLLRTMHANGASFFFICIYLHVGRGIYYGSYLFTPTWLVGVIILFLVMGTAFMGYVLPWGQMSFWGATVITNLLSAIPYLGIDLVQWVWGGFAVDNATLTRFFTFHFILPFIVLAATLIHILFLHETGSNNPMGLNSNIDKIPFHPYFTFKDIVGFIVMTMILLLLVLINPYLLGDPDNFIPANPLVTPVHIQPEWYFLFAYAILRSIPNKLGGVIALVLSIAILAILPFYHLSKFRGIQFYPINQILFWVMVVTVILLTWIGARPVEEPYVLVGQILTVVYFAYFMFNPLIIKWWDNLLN
How it was run: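 20–40 µg particles were incubated with reporter and competitor for 1 hr at room temperature in 50 mM Tris-HCl, 120 mM NaCl, 0.1 mM EDTA (pH 7.4) with bacitracin and undecyl maltoside. Bound ligand was filtered, acetonitrile-extracted and quantified by LC-ESI-MS/MS. Ki came from a one-site LogKi fit.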

[1] = system: cytochrome b hemes of complex III; experiment: Reduction of cytochrome b hemes in housefly mitochondria; format: biochemical, housefly (Musca domestica); settings: myxothiazol 8 µM with FloMet 5 µM or antimycin A 2 µM
How it was run: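 Housefly mitochondria at 0.8 mg/mL were held in 150 mM KCl, 2.5 mM MgCl₂, 1 µM rotenone, 0.2 µM SF6847, 2.0 mM KCN and 30 mM KPi (pH 7.4) at 30°C, and equilibrated with inhibitor(s) for 4 min. Reduction was started with succinate and recorded in dual-wavelength mode. Full reduction was set with excess sodium dithionite.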

[2] = system: respiratory complexes I, III, and IV (NADH oxidase activity); experiment: NADH oxidase activity; format: biochemical, housefly (Musca domestica); settings: housefly mitochondria; compound added during NADH oxidation at final 40 nM
How it was run: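 Housefly crude mitochondria were prepared by homogenizing in 250 mM sucrose, 5.0 mM EDTA, 10 mM Tris-HCl (pH 7.5), then differential centrifugation, and permeabilized by freeze-thawing. Protein was 30 µg/mL in 150 mM KCl, 2.5 mM MgCl₂, 30 mM KPi (pH 7.4) at 30°C. The reaction was started with 150 µM NADH, and NADH oxidation was followed at 340 nm.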

CCCCCC[C@H]1C(=O)O[C@H](C)[C@H](NC(=O)c2cccc(NC=O)c2O)C(=O)O[C@@H](C)[C@@H]1OC(=O)CC(C)C [antimycin A]
displacement of FloMet bound to the Qi site (Qi site of complex III): displaced FloMet at low nano molar range
effect on reduction of cytochrome b hemes, in combination with myxothiazol [1]: suppression of the reduction of b hemes

CCc1nc2cc(C)c(Oc3ccc(OC(F)(F)F)cc3)cc2c(OC(=O)OC)c1C [FLO, 2-ethyl-3,7-dimethyl-6-[4-(trifluoromethoxy)phenoxy]quinolin-4-yl methyl carbonate]
inhibition of NADH oxidase activity [2]: almost no inhibition
